Publication PMC3773367 (Biochemistry, 2010)

Legend:
ThArsA [1] = experiment: Photoaffinity labelling with increasing 8-azido[γ-32P]ATP; type: binding; conditions: read-out: apparent Kd
K16Q ThArsA = experiment: as above; type: binding; conditions: read-out: apparent Kd
ThArsA [2] = type: biochemical; conditions: read-out: Km for ATP
wild-type ArsA = wild-type ArsA (Escherichia coli, UniProt P08690); conditions: read-out: Km for ATP
E. coli strain JM109 = experiment: Arsenite resistance assay; type: cell-based, Escherichia coli
[3] = ATPase activity, NADH-coupled assay; type: biochemical, Escherichia coli; conditions: for ATPase activity relative to wild type: % of wild-type activity
Sb = type: binding, Escherichia coli; conditions: 10 μM ArsA, 2 mM ATPγS, 2.5 mM MgCl2; Sb(III) per ArsA
Method in brief: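 Purified ArsA buffer-exchanged into 50 mM MOPS-KOH pH 7.5. Incubated 1 h on ice with 2 mM ATPγS, 2.5 mM MgCl2 and a range of potassium antimonyl tartrate concentrations. Unbound metalloid removed on a spin gel-filtration column in the same buffer. Eluate diluted in 2% HNO3 and antimony measured by ICP-MS against an antimony standard. Binding expressed as a function of Sb(III) concentration.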

Sequence of wild-type ArsA (P08690 whole entry): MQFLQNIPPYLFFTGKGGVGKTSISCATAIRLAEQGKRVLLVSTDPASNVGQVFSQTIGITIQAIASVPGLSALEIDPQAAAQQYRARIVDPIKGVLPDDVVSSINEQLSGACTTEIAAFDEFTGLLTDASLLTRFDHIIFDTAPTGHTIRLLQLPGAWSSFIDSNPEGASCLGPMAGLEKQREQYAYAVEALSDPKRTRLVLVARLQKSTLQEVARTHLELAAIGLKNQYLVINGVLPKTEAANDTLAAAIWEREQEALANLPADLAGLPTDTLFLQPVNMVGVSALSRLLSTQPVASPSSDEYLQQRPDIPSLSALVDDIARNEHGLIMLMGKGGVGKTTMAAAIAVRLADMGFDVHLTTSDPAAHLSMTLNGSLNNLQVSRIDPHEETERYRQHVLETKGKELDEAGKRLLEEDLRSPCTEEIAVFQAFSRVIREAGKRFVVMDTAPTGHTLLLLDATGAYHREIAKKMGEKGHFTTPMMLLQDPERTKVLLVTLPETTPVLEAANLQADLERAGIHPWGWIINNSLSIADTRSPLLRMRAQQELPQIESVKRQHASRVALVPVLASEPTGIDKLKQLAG

Molecule: [N-]=[N+]=Nc1nc2c(N)ncnc2n1[C@@H]1O[C@H](COP(=O)(O)OP(=O)(O)OP(=O)(O)O)[C@@H](O)[C@H]1O [8-azido[γ-32P]ATP, 8-azidoadenosine 5'-[γ-32P]triphosphate]
- Kd (ThArsA [1]): 50 µM
- Kd (K16Q ThArsA): 55 µM

Molecule: Nc1ncnc2c1ncn2[C@@H]1O[C@H](COP(=O)(O)OP(=O)(O)OP(=O)(O)O)[C@@H](O)[C@H]1O [ATP, adenosine 5'-triphosphate]
- Km (ThArsA [2]): 170 µM
- Km (wild-type ArsA): 170 µM

Molecule: O=[As][O-].[Na+] [sodium arsenite]
- sodium arsenite concentration in which cells could grow (E. coli strain JM109; cells expressing wild-type arsA and arsB genes): 5 mM
- sodium arsenite concentration at which cells were sensitive (E. coli strain JM109; cells without an ars operon): 1 mM

B1: K16Q ArsA: ArsA with signature Lys16 (A1 half) changed to glutamine (protein, UniProt P08690 1-583, looked up, variant K16Q)
Arsenical pump-driving ATPase: MQFLQNIPPYLFFTGQGGVGKTSISCATAIRLAEQGKRVLLVSTDPASNVGQVFSQTIGITIQAIASVPGLSALEIDPQAAAQQYRARIVDPIKGVLPDDVVSSINEQLSGACTTEIAAFDEFTGLLTDASLLTRFDHIIFDTAPTGHTIRLLQLPGAWSSFIDSNPEGASCLGPMAGLEKQREQYAYAVEALSDPKRTRLVLVARLQKSTLQEVARTHLELAAIGLKNQYLVINGVLPKTEAANDTLAAAIWEREQEALANLPADLAGLPTDTLFLQPVNMVGVSALSRLLSTQPVASPSSDEYLQQRPDIPSLSALVDDIARNEHGLIMLMGKGGVGKTTMAAAIAVRLADMGFDVHLTTSDPAAHLSMTLNGSLNNLQVSRIDPHEETERYRQHVLETKGKELDEAGKRLLEEDLRSPCTEEIAVFQAFSRVIREAGKRFVVMDTAPTGHTLLLLDATGAYHREIAKKMGEKGHFTTPMMLLQDPERTKVLLVTLPETTPVLEAANLQADLERAGIHPWGWIINNSLSIADTRSPLLRMRAQQELPQIESVKRQHASRVALVPVLASEPTGIDKLKQLAG
- ATPase activity relative to wild type [3]: 70%
- ATPase activity relative to wild type ([3]; listed as K16Q): approximately 70%
- EC50 ([3]; read-out: concentration of antimonite [Sb(III)] required for half-maximal activation): 20 µM
- reduction in the affinity of ATP ([3]; versus wild type): 3 fold

B2: K335Q ArsA: ArsA with signature Lys335 (A2 half) changed to glutamine (protein, UniProt P08690 1-583, looked up, variant K335Q)
Arsenical pump-driving ATPase: MQFLQNIPPYLFFTGKGGVGKTSISCATAIRLAEQGKRVLLVSTDPASNVGQVFSQTIGITIQAIASVPGLSALEIDPQAAAQQYRARIVDPIKGVLPDDVVSSINEQLSGACTTEIAAFDEFTGLLTDASLLTRFDHIIFDTAPTGHTIRLLQLPGAWSSFIDSNPEGASCLGPMAGLEKQREQYAYAVEALSDPKRTRLVLVARLQKSTLQEVARTHLELAAIGLKNQYLVINGVLPKTEAANDTLAAAIWEREQEALANLPADLAGLPTDTLFLQPVNMVGVSALSRLLSTQPVASPSSDEYLQQRPDIPSLSALVDDIARNEHGLIMLMGQGGVGKTTMAAAIAVRLADMGFDVHLTTSDPAAHLSMTLNGSLNNLQVSRIDPHEETERYRQHVLETKGKELDEAGKRLLEEDLRSPCTEEIAVFQAFSRVIREAGKRFVVMDTAPTGHTLLLLDATGAYHREIAKKMGEKGHFTTPMMLLQDPERTKVLLVTLPETTPVLEAANLQADLERAGIHPWGWIINNSLSIADTRSPLLRMRAQQELPQIESVKRQHASRVALVPVLASEPTGIDKLKQLAG
- ATPase activity (in words) ([3]; purified protein): inactive

B3: C113A/C422A: ArsA derivative lacking the Sb(III)-binding residues Cys113 and Cys422 (protein, UniProt P08690 1-583, looked up, variant C113A C422A)
Arsenical pump-driving ATPase: MQFLQNIPPYLFFTGKGGVGKTSISCATAIRLAEQGKRVLLVSTDPASNVGQVFSQTIGITIQAIASVPGLSALEIDPQAAAQQYRARIVDPIKGVLPDDVVSSINEQLSGAATTEIAAFDEFTGLLTDASLLTRFDHIIFDTAPTGHTIRLLQLPGAWSSFIDSNPEGASCLGPMAGLEKQREQYAYAVEALSDPKRTRLVLVARLQKSTLQEVARTHLELAAIGLKNQYLVINGVLPKTEAANDTLAAAIWEREQEALANLPADLAGLPTDTLFLQPVNMVGVSALSRLLSTQPVASPSSDEYLQQRPDIPSLSALVDDIARNEHGLIMLMGKGGVGKTTMAAAIAVRLADMGFDVHLTTSDPAAHLSMTLNGSLNNLQVSRIDPHEETERYRQHVLETKGKELDEAGKRLLEEDLRSPATEEIAVFQAFSRVIREAGKRFVVMDTAPTGHTLLLLDATGAYHREIAKKMGEKGHFTTPMMLLQDPERTKVLLVTLPETTPVLEAANLQADLERAGIHPWGWIINNSLSIADTRSPLLRMRAQQELPQIESVKRQHASRVALVPVLASEPTGIDKLKQLAG
- stoichiometry of Sb(III) binding (Sb): only background levels
